# Screening data from PubChem BioAssay.
# NR2E3 ag-1 = activates human NR2E3 receptor; Q9Y5X4; CHO-S Gal4-NCOR/VP16-NR2E3 two-hybrid, luciferase; inhibition of corepressor binding, % at 3.98 µM; 0.35% of 360,000 active;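 active = inhibition above the mean of all tested compounds plus 3 SD, cut at about 70% in these data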;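 also: 0% = DMSO with NR2E3 transfected cells and 100% = cells lacking NR2E3 construct; higher means lower luciferase signal from less NR2E3 corepressor binding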
# Target sequence (Q9Y5X4 whole entry, looked up, the tested form may be a part): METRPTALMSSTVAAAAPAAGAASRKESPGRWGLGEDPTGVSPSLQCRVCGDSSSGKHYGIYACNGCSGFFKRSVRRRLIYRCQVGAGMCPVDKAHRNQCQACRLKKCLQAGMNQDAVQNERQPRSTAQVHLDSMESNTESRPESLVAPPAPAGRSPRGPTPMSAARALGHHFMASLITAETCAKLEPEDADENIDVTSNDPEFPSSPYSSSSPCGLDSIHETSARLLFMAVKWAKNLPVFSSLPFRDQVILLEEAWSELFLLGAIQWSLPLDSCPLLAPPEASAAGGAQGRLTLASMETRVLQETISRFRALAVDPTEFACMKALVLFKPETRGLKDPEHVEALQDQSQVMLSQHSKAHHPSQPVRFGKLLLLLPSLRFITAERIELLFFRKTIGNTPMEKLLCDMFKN
# 697 NFkB inh = lowers PMA/ionomycin-induced NF-kB signal in 697 B cells | 697 B-cell NF-kB luciferase reporter, 16 h | inhibition, % at 4 µM | 0.33% of 330,000 active; in the data active = inhibition above about 35%
# GalR3 antag = human GalR3 antagonism; HEK293 GalR3-CNG cAMP membrane potential fluorescence; galR3 body fused to GalR1 C-terminus; O60755; inhibition, % at 3 µM; 0.44% of 360,000 active;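 active = inhibition above the screen-wide average plus 3 SD, cut at about 13% in these data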;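 also: forskolin and galanin both at EC90 stimulate the cells; cAMP rise reported by CNG channel membrane potential dye signal; 0% = forskolin plus galanin with DMSO and 100% = forskolin alone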
# Jurkat NFkB inh = lowers PMA/ionomycin-induced NF-kB signal in Jurkat cells; PMA/ionomycin-induced NF-kB luciferase reporter, luminescence; inhibition, % at 4 µM; 0.53% of 330,000 active; in the data active = inhibition above about 50%
# Gli-Sufu antag = Gli-Sufu pathway antagonism; Sufu-KO-LIGHT fibroblasts, Gli luciferase reporter luminescence; inhibition, % at 5 µM; 0.74% of 340,000 active;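 active = inhibition above about 55%, limit read from the data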;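 also: 0% = DMSO-treated cells and 100% = wells with medium but no cells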
# NR2E3 ag-2 = agonists of human nuclear receptor NR2E3 | Q9Y5X4 | GST-NR2E3/biotin-RetCOR TR-FRET, 1536-well | inhibition of corepressor binding, % at 4.78 µM | 0.12% of 320,000 active;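 active = percent inhibition above the cutoff of mean plus 3 SD of all tested compounds, set per screening campaign, cut at about 20% in these data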;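 also: 0% = DMSO wells and 100% = biotin wells as full block of FRET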
#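 Material: NR2E3–RetCOR corepressor complex | Quantity: 1.35 nM GST-tagged NR2E3 final | Schedule: 5 h at 4 °C | Replication: Singlicate compound wells | Reagent: RetCOR corepressor, biotinylated, 7 nM | Controls: Biotin wells as high control, 0.6% DMSO wells as low control | Signal: TR-FRET, Eu(K)-anti-GST donor, streptavidin-D2 acceptor, ex 340, em 617/671 nm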
# NR2E3 ag confirm = NR2E3 agonism confirmed in two-hybrid assay; CHO-S mammalian two-hybrid NR2E3-NCOR, luciferase luminescence; inhibition, % at 3.98 µM; AID 624378; shares compounds with NR2E3 ag-1; 51% of 2,300 active;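 active = average inhibition above a cutoff equal to the mean inhibition of all tested compounds plus one SD, cut at about 70% in these data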;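 also: 0% = DMSO in NR2E3 cells and 100% = DMSO in cells lacking NR2E3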
# VP16 counter = GAL4-VP16 reporter inhibition in NR2E3 agonist counterscreen; 29% of 2,300 active; inhibition, % at 3.98 µM; shares compounds with NR2E3 ag-1; CHO-S GAL4-VP16 luciferase reporter, luminescence; AID 624379;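 active = mean inhibition above a cutoff equal to the average over all tested compounds plus one standard deviation, cut at about 70% in these data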;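 also: luciferase from a UAS reporter driven by GAL4-VP16 transactivation; 0% = DMSO with VP16-transfected cells and 100% = DMSO with cells lacking VP16; higher means less reporter light so more repression of VP16 activity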
# GalR3 conf = GalR3 (human) antagonism, confirmation; shares compounds with GalR3 antag; HEK293 GalR3 CNG cAMP biosensor, membrane potential fluorescence; galR3 fused to GalR1 carboxy tail; challenged with forskolin and galanin at EC90; inhibition, % at 3 µM; 59% of 1,600 active;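 active = inhibition above the primary screen's cutoff, the mean inhibition of all screened compounds plus 3 SD, cut at about 13% in these data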;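 also: 0% = forskolin plus galanin and 100% = forskolin alone with DMSO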
# CNG parental = counter-screen for GalR3 antagonists: nonspecific agonists in parental HEK-CNG cells; shares compounds with GalR3 antag; HEK293-CNG parental cells, cAMP membrane potential fluorescence; normalised: DMSO wells 0%, forskolin wells 100%; activation, % at 3 µM; 10% of 1,600 active; AID 652268; in the data active = activation above about 1.3%
# Active calls of the source: *; . = not tested or not shown. Shown are actives, neighbours in structure and some others; about 1.8% of the full set was active somewhere.
SMILES,NR2E3 ag-1,697 NFkB inh,GalR3 antag,Jurkat NFkB inh,Gli-Sufu antag,NR2E3 ag-2,NR2E3 ag confirm,VP16 counter,GalR3 conf,CNG parental
Cc1ccc(/C=C2\SC(=S)N(CC(=O)Nc3cccnc3)C2=O)cc1,-9,-1,-3,1,0,-3,.,.,.,.
O=S(=O)(c1ccccc1)N1CCC(O)(CSc2ccc(Cl)cc2)CC1,78*,-1,93*,45,2,1,95*,79*,108*,-1
O=C(Nc1ccc(OCC(F)(F)C(F)F)c(C(F)(F)F)c1)c1ccccc1O,99*,-38,19*,-19,26,3,98*,75*,16*,-1
CCN1/C(=C\c2ccc3cc(C)ccc3[n+]2CC)Sc2cc(C)c(C)cc21,85*,.,59*,.,88*,.,98*,87*,74*,6.3*
CSc1ccc(C(=O)C2CCCN(C(=O)CCc3c(C)nn(C)c3C)C2)cc1 (stereo not drawn),56,-43,86*,19,39,3,45,43,95*,0
Cc1cc(C)n(CCNC(=O)[C@@H](Cc2ccccc2)NC(=O)[C@H]2O[C@@H](n3ccc(=O)[nH]c3=O)[C@H](O)[C@@H]2O)n1,.,.,-4,.,.,.,.,.,.,.
O=C(O)c1ccc(N=NNc2cccc([N+](=O)[O-])c2)cc1,-113,-142,-3,-25,-48,1,.,.,.,.
COC(=O)[C@]12C[C@H](CC(=O)NCc3cccc(C(F)(F)F)c3)C(=O)N(Cc3ccccc3)C1=C[C@H](C(C)(C)C)O[C@@H]2C,.,.,-6,.,.,.,.,.,.,.
CCCc1cc(=O)n2nc(N3CCC(C(=O)N4CCN(c5ccc(OC)cc5)CC4)CC3)sc2n1,69,-1,14*,35,38,0,75*,55,104*,0
O=S(=O)(c1cccc(Cl)c1)N1CCSc2ccccc21,-8,8,-4,-2,-15,-1,.,.,.,.
COc1ccc(C2C(C#N)=C(N)SC(N)=C2C#N)cc1OC,6,-46,-3,-16,-7,11,.,.,.,.
Cc1sc2ncnc(NCCc3ccc(S(N)(=O)=O)cc3)c2c1C,89*,2,59*,43,-16,2,94*,77*,109*,0
NC(=O)c1nnn(Cc2cc(Cl)c(C(=O)c3ccc(Cl)cc3)c(Cl)c2)c1N,91*,.,97*,.,.,.,96*,82*,120*,-1
Cc1cc(=O)n2nc(N3CCC(C(=O)NCc4cccc(Cl)c4)CC3)sc2n1,-10,5,9,-7,-28,-2,.,.,.,.
COc1ccc(C2CC(=O)C(c3ccc(C(N)=O)cc3)=CN2Cc2ccccc2)cc1 (stereo not drawn),.,.,0,.,.,.,.,.,.,.
Cc1cccc(C(=S)N2CCOCC2)n1,-17,18,-3,2,0,-2,.,.,.,.
Oc1ccc(/C=N/Nc2nc(-c3cccnc3)nc3ccccc23)c(O)c1,-55,-18,1,10,-19,-1,.,.,.,.
CCCc1ccc(Oc2cn[nH]c2-c2ccc(O)c(C)c2O)cc1,49,-5,2,-10,7,2,61,58,.,.
Cn1c(SCC(=O)Nc2ccccc2)nc2ccccc2c1=O,10,-27,-12,2,23,.,.,.,.,.
Cc1cc2c(NCCc3ccccc3)ncnc2s1,56,-23,97*,10,.,-1,90*,73*,98*,0
CCOC(=O)c1ccc(NC(=O)N2CCc3ccccc3C2)cc1,-27,-52,-4,-22,-3,0,.,.,.,.
